Here are results for 13 compounds from ChEMBL document CHEMBL1154198, “Chemical genetics of Plasmodium falciparum” (Nature, 2010).

Data set [1] in a line: ST_JUDE: Cytotoxicity using luciferase to measure ATP as an indicator of the viability of human epithelial hepatocellular carcinoma cells (HepG2). In kind it is toxicity, cell-based.
The test system of data set [2] is Plasmodium falciparum. The data set is described as follows: ST_JUDE: Cytotoxicity against Plasmodium falciparum K1. In kind it is functional, organism-based. The method in brief:
(§1)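 Asexual P. falciparum grown in human erythrocytes, exposed to compounds for 72 h, and growth read as the DNA quantity in treated versus control cultures. Dose-response run at 12 concentrations from 10 μM to 5 nM.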

Data set [3] relates to Plasmodium falciparum. Put plainly: ST_JUDE: Plasmodium falciparum K1 EC50 (uM) as measured by SYBR green dye. In kind it is functional, organism-based.
Data set [4] is described as follows: ST_JUDE: Cytotoxicity using luciferase to measure ATP as an indicator of the viability of human Burkitt''s lymphoma lymphoblast cells (Raji). The class given is toxicity, cell-based.
Data set [5] concerns Plasmodium falciparum. Put plainly: ST_JUDE: Cytotoxicity against Plasmodium falciparum D10 transfected with yeast DHOD. In kind it is functional, organism-based.
In data set [6] the test system is Plasmodium falciparum. The data set is described as follows: ST_JUDE: Cytotoxicity against Plasmodium falciparum W2. The class given is functional, organism-based.
Data set [7] concerns Plasmodium falciparum. The data set is described as follows: ST_JUDE: Cytotoxicity against Plasmodium falciparum SB-A6. The class given is functional, organism-based.
Data set [8] relates to Trypanosoma brucei. Put plainly: ST_JUDE: Cytotoxicity using luciferase to measure ATP as an indicator of the viability of Trypanosoma brucei. In kind it is functional, organism-based.
Data set [9] is described as follows: ST_JUDE: Cytotoxicity using luciferase to measure ATP as an indicator of the viability of human foreskin fibroblast cells (BJ). The class given is toxicity, cell-based.
Data set [10] relates to Plasmodium falciparum. Put plainly: ST_JUDE: Cytotoxicity against Plasmodium falciparum 3D7. In kind it is functional, organism-based. The method in brief: as §1
Data set [11] has as its system Plasmodium falciparum. The data set is described as follows: ST_JUDE: Cytotoxicity against Plasmodium falciparum V1/S. In kind it is functional, organism-based.
The test system of data set [12] is Plasmodium falciparum. Put plainly: ST_JUDE: Plasmodium falciparum 3D7 EC50 (uM) as measured by SYBR green dye. The class given is functional, organism-based.
Data set [13] concerns Toxoplasma gondii. The data set is described as follows: ST_JUDE: Growth inhibition of to Toxoplasma gondii, in human U-2OS cells, as measured by luciferase. In kind it is functional, organism-based. Particulars: RH, U2OS. An outline of the steps: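 T. gondii parasites engineered to express luciferase; drug sensitivity read by luminescence.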
The test system of data set [14] is Plasmodium falciparum. The data set is described as follows: ST_JUDE: Cytotoxicity against Plasmodium falciparum Dd2. In kind it is functional, organism-based.
The test system of data set [15] is Leishmania major. The data set is described as follows: ST_JUDE: Cytotoxicity using Alamar Blue to measure viability of Leishmania major. The class given is functional, organism-based. The method in brief:
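L. major promastigotes; drug susceptibility read with Alamar Blue.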
(In general: Alamar Blue is a resazurin reagent that responds to reducing activity.)

Data set [16] can be described thus: ST_JUDE: Cytotoxicity using luciferase to measure ATP as an indicator of the viability of human epithelial embryonic kidney cells (HEK293). The class given is toxicity, cell-based.

The structures appear in SMILES notation. A value given as a limit tells only on which side of the number the result lay.

Turning to `CCCCOc1ccc(N(C(C)=O)C2=C(N3CCCCC3)C(=O)c3ccccc3C2=O)cc1`, the half-maximal effective concentration (EC50) (in general, the midpoint of the concentration-response curve) in data set [1] worked out at 13.7 µM; in data set [2] it was 147 nM; in data set [3], 489 nM; in data set [4], 6.97 µM; in [5], 62 nM; in data set [6], 483 nM. The EC50 was 104 nM in data set [7]; 4.91 µM in data set [8]; above 28.5 µM in data set [9]; 167 nM in data set [10]; 120 nM in data set [11]; 722 nM in data set [12]. Further, the 50% effective concentration (EC50) in [13] is above 15.6 µM; in data set [14] it was 382 nM; in [15], above 12.2 µM; in data set [16], above 28.5 µM.

Turning to `CCOc1ccc(NC(=O)C2c3ccccc3C(=O)N(CC(C)C)C2c2cccs2)cc1` (stereo not drawn), the concentration for a half-maximal effect (EC50) is above 42.8 µM in data set [1]; 294 nM in [2]; 147 nM in data set [3]; above 42.8 µM in data set [4]; 368 nM in data set [5]; 134 nM in data set [6]. The EC50 is 353 nM in [7]; 6.89 µM in [8]; above 42.8 µM in data set [9]; 258 nM in data set [10]; 503 nM in data set [11]; 133 nM in data set [12]. The EC50 in data set [13] was above 23.5 µM; in data set [14], 362 nM; in [15], above 18.3 µM; in data set [16], above 42.8 µM.

In the case of `CCCCn1c(=N)n(CC(O)c2ccc(Br)cc2)c2ccccc21` (stereo not drawn), the concentration giving a half-maximal response (EC50) in [1] turned out to be 18.9 µM; in data set [2], 1360 nM; in data set [3] it was 390 nM; in data set [4], 32.9 µM; in [5], 5620 nM; in [6] it was 638 nM. For the same compound, the concentration for a half-maximal effect (EC50) in data set [7] was 2620 nM; in data set [8], 6.22 µM; in data set [9], above 43.4 µM; in data set [10] it was 2000 nM; in [11] it was 1110 nM; in [12], 1040 nM. The half-maximal effective concentration (EC50) in data set [13] is above 23.8 µM; in data set [14] it was 869 nM; in data set [15] it was above 18.6 µM; in data set [16], above 43.4 µM.

Regarding `Cc1cc(Nc2ccc(Br)c(C)c2)n2nc(C)nc2n1`, the EC50 in [1] was above 37.8 µM; in data set [2], 298 nM; in [3], 161 nM; in data set [4], above 37.8 µM; in data set [5], above 9710 nM; in data set [6] it was 120 nM. For the same compound, the EC50 in data set [7] is above 9710 nM; in data set [8], above 36.2 µM; in data set [9] it was above 37.8 µM; in [10] it was 214 nM; in data set [11], 296 nM; in [12], 167 nM. Also, the EC50 in data set [13] is above 20.7 µM; in data set [14], 204 nM; in data set [15], above 16.2 µM; in [16], above 37.8 µM.

In the case of `CCCO/C(O)=C1\C(C)=NC2=C(C(=O)CC(c3ccc(OC)cc3)C2)C1c1ccccc1F` (stereo not drawn), the EC50 is above 44.6 µM in [1]; 281 nM in data set [2]; 439 nM in [3]; above 44.6 µM in data set [4]; 419 nM in data set [5]; 83.9 nM in data set [6]. In addition, the EC50 in data set [7] was 243 nM; in data set [8], 9.66 µM; in data set [9] it was above 44.6 µM; in [10], 495 nM; in [11] it was 375 nM; in data set [12], 549 nM. Moreover, the concentration for a half-maximal effect (EC50) in [13] is above 24.4 µM; in data set [14], 636 nM; in data set [15], above 19.1 µM; in [16], above 44.6 µM.

For `CO/C(O)=C1\C(C)=NC2=C(C(=O)CC(c3ccc(OC)c(OC)c3)C2)C1c1ccc(F)cc1` (stereo not drawn), the EC50 in data set [1] is above 46.3 µM; in data set [2] it was 272 nM; in [3], 108 nM; in [4], above 46.3 µM; in data set [5] it was 182 nM; in [6] it was 208 nM. Besides, the concentration giving a half-maximal response (EC50) in data set [7] was 178 nM; in [8], 25.2 µM; in data set [9], above 46.3 µM; in data set [10], 236 nM; in data set [11], 409 nM; in data set [12], 122 nM. For the same compound, the EC50 in [13] was above 25.3 µM; in data set [14], 456 nM; in [15], above 19.8 µM; in data set [16], above 46.3 µM.

Consider `CCCCCCCCCC[n+]1ccccc1`, for which the EC50 was above 48.9 µM in data set [1]; 3600 nM in data set [2]; 1530 nM in [3]; 9.31 µM in data set [4]; 3930 nM in data set [5]; 899 nM in [6]. In addition, the concentration giving a half-maximal response (EC50) in data set [7] is 2880 nM; in [8], above 46.9 µM; in data set [9] it was above 48.9 µM; in data set [10], 2290 nM; in data set [11], 9360 nM; in data set [12] it was 1310 nM. For the same compound, the EC50 was above 26.8 µM in data set [13], 1150 nM in data set [14], above 20.9 µM in data set [15] and above 48.9 µM in [16].

Consider `COc1ccc(Nc2cc(C)nc(Nc3ccc(NS(=O)(=O)c4ccc(OC)cc4)cc3)n2)cc1`, for which the EC50 was 17.4 µM in data set [1]; above 12900 nM in data set [2]; above 15000 nM in data set [3]; 14.3 µM in data set [4]; 1690 nM in [5]; above 12900 nM in [6]. In addition, the EC50 in data set [7] is 546 nM; in data set [8] it was 5.79 µM; in [9] it was above 50.3 µM; in [10], 1030 nM; in [11], above 12900 nM; in data set [12] it was 743 nM. Besides, the EC50 is above 27.6 µM in data set [13], 1230 nM in data set [14], 0.175 µM in data set [15] and 30.6 µM in data set [16].

Turning to `Cc1ccc2c(c1)N(CCO)/C(=C/c1sc3ccccc3[n+]1C)S2`, the EC50 in data set [1] is above 16.7 µM; in data set [2], 330 nM; in data set [3] it was 162 nM; in data set [4], 1.78 µM; in [5], 341 nM; in data set [6], 240 nM. Also, the EC50 is 468 nM in data set [7]; 5.2 µM in data set [8]; above 16.7 µM in data set [9]; 250 nM in [10]; 394 nM in data set [11]; 423 nM in data set [12]. Besides, the concentration for a half-maximal effect (EC50) in [13] was above 9.16 µM; in data set [14] it was 197 nM; in [15] it was above 7.16 µM; in data set [16] it was above 16.7 µM.

For `CCOc1ccc(/C=C2\Oc3c(ccc(O)c3CN3CCCCC3)C2=O)cc1`, the EC50 in [1] was above 47.1 µM; in data set [2] it was 500 nM; in data set [3], 467 nM; in data set [4] it was above 47.1 µM; in data set [5] it was 1850 nM; in [6], 1150 nM. Also, the EC50 in [7] is 3390 nM; in [8], above 45.2 µM; in data set [9], above 47.1 µM; in data set [10], 1770 nM; in [11], 1180 nM; in data set [12], 1290 nM. In addition, the EC50 is above 25.8 µM in data set [13], 2140 nM in data set [14], above 20.2 µM in data set [15] and above 47.1 µM in data set [16].

Regarding `CC(C)CN1C(=O)c2ccccc2C(C(=O)Nc2ccc(F)cc2F)C1c1cccs1` (stereo not drawn), the concentration for a half-maximal effect (EC50) in data set [1] was above 43.3 µM; in [2], above 11100 nM; in data set [3] it was 399 nM; in [4] it was above 43.3 µM; in [5] it was 687 nM; in data set [6] it was 738 nM. Besides, the concentration giving a half-maximal response (EC50) in data set [7] was 970 nM; in data set [8], 8.86 µM; in data set [9], above 43.3 µM; in data set [10], 647 nM; in [11], 942 nM; in [12] it was 326 nM. Moreover, the EC50 in data set [13] is above 23.7 µM; in [14], 808 nM; in data set [15], above 18.5 µM; in [16], above 43.3 µM.

For the compound `CCOc1ccc(Nc2cc(C)c3ccc(O)cc3n2)cc1`, the half-maximal effective concentration (EC50) in [1] was found to be 30.4 µM; in data set [2], 158 nM; in [3] it was 153 nM; in data set [4], 34.4 µM; in data set [5], 504 nM; in data set [6], 233 nM. In addition, the EC50 is 460 nM in [7]; 21.7 µM in data set [8]; above 51.7 µM in data set [9]; 714 nM in data set [10]; 195 nM in data set [11]; 483 nM in [12]. The EC50 was above 28.3 µM in data set [13], 629 nM in data set [14], above 22.1 µM in [15] and above 51.7 µM in data set [16].

Regarding `CC(C)c1ccc(NC(=O)/C=C/c2ccccc2Cl)cc1`, the EC50 is above 40.7 µM in data set [1]; above 10500 nM in data set [2]; 942 nM in data set [3]; above 40.7 µM in data set [4]; above 10500 nM in [5]; 416 nM in [6]. Also, the EC50 was above 10500 nM in data set [7]; 23.1 µM in data set [8]; above 40.7 µM in [9]; above 10500 nM in [10]; above 10500 nM in [11]; 1100 nM in [12]. For the same compound, the EC50 was above 22.3 µM in [13], 1610 nM in data set [14], above 17.4 µM in data set [15] and above 40.7 µM in [16].
